# CSC inhib: cancer stem cell inhibition; cancer stem cell-like cells viability, luminescence; inhibition, % at 7.5 µM; 1.1% of 300,000 active; in the data active = inhibition above about 75%; inconclusive = no clear call, values can overlap the other calls; tested in HMLE shEcad cells
# Calb FLC: C. albicans growth modulation with fluconazole | growth inhibition, % (concentration not given with the values) | AID 1979 | 0.57% of 300,000 active | C. albicans CaCi-2 (fluconazole-resistant clinical isolate) + fluconazole, Alamar Blue growth, 48 h;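 active = growth inhibition above about 58% in most replicates, limit read from the data, passing the limit was not always enough; inconclusive = exactly half the replicates above a set limit; inactive = most replicates below a set limit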;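 also: all wells also contain fluconazole at 8 µg/ml as a sub-toxic cotreatment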
# Mdm2-MdmX inh: inhibitors of human Mdm2/MdmX interaction. 3% of 330,000 active. SaOS-2 split-luciferase Mdm2/MdmX complementation, luminescence. O15151+Q00987. inhibition, % at 8 µM;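 active = inhibition of at least 50% at 8 µM in the primary screen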
# Target sequence (O15151 whole entry, looked up): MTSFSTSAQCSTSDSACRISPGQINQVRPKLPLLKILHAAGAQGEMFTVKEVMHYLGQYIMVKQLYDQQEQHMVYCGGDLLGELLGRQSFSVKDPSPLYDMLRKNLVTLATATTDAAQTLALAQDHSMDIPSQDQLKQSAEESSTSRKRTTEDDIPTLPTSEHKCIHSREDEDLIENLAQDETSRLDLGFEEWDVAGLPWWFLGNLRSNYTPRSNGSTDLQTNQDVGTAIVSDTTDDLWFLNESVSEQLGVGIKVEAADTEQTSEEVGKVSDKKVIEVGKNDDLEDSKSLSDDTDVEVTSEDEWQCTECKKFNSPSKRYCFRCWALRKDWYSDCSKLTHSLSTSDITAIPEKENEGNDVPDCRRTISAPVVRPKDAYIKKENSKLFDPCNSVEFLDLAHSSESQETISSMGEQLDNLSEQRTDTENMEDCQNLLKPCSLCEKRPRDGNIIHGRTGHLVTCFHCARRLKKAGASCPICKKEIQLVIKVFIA
# Target sequence (Q00987 whole entry, looked up): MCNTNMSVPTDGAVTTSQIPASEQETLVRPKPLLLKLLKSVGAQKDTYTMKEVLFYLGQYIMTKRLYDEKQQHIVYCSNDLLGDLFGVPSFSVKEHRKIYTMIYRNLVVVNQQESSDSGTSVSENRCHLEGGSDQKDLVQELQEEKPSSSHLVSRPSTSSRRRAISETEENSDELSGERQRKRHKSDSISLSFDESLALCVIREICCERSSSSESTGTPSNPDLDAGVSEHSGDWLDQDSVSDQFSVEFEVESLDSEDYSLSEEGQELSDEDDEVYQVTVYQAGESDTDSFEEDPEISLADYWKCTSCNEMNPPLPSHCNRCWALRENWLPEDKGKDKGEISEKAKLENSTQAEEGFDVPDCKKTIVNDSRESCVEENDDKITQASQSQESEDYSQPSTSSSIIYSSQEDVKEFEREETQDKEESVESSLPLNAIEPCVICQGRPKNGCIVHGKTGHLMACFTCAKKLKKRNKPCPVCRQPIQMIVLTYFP
# Beta cell apopt: blocks beta cell apoptosis; INS-1E cytokine-induced death, ATP luminescence, 48 h; percent of positive-control rescue, neutral wells zero; protection from apoptosis, % (concentration not given with the values); 0.8% of 300,000 active;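 active = Every replicate reaches about 75%, or at least half do and their mean reaches it too, limit read from the data; inconclusive = At least half of replicates reach the limit but their mean does not; inactive = Under half of replicates reach the limit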;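 also: higher means more ATP so stronger rescue from cytokine killing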
# T cruzi repl: T. cruzi replication inhibition | T. cruzi beta-gal in NIH3T3, luminescence, 90 h | inhibition, % (test concentration not listed) | 1.4% of 300,000 active | AID 1885;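 active = mean inhibition across valid replicates above about 55%, limit read from the data; inconclusive = mean below that limit but half or more replicates reach it; inactive = mean below it, under half of replicates reach it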;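 also: signal also drops with host cell toxicity which is not excluded here; higher percent means less beta-gal luminescence so fewer parasites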
#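 Incubation – ≥90 h infection period, 3 h prior cell attachment · System – NIH/3T3 fibroblasts plus reporter T. cruzi · Doses – compound pinned at 50 nL/well, DMSO · Read-out basis – percent inhibition of parasite-derived β-gal signal · Signal – luminescent β-galactosidase signal after 60 min lysis · Also added – 5000 T. cruzi trypomastigotes/well · Medium – Low-serum DMEM with 2% FBS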
# SKKanGAS inh: blocks kanamycin growth of S. pyogenes SKKanGAS strain; BacTiter-Glo, 6 h; inhibition, % at 7.5 µM; 1.3% of 300,000 active; AID 1662;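 active = mean replicate score, as percent of positive control median, at least 50; inconclusive = mean below 50 but one replicate at or above 50; inactive = mean and every replicate below 50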;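 also: strain carries kanamycin resistance gene driven by streptokinase promoter and grows in 40 µg/ml kanamycin; loss of luminescence reflects streptokinase promoter inhibition or plain growth inhibition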
# Numbers stand for hits; . = inactive; ? = inconclusive; / = not tested or not shown. Sampled rows, rich in hits. Any-hit rate of the full collection: about 5.7%.
SMILES,CSC inhib,Calb FLC,Mdm2-MdmX inh,Beta cell apopt,T cruzi repl,SKKanGAS inh
CC1C(c2ccccc2)N(C)C(c2ccccc2)CC1(O)c1ccc(F)cc1 (configuration not stated),.,.,/,.,58,.
Cc1ccc(S(=O)(=O)N2CCN(C(=O)COc3ccc(NC(=O)c4ccco4)cc3)CC2)cc1,94,.,.,.,.,.
CC1CN(C(=O)CSc2nnc(-c3ccccc3)o2)CC(C)O1 (configuration not stated),/,.,.,.,.,.
Cc1ncc(CO)c(/C=N/NC(=O)c2ccc(Br)cc2)c1O,.,.,.,.,.,.
CCCCCCCCC/C(=N\O)c1ccccn1,.,?,.,.,63,97
CCn1c(C)c(C)c2cc(C(=O)N3CCc4ccccc4C3)ccc21,.,.,.,113,.,.
O=C(NC(=S)Nc1cccc(Cl)c1N1CCCCC1)c1cccs1,99,.,.,.,.,60
CC(=O)Nc1ccc(S(=O)(=O)N2CCNC(=O)C2)cc1,.,/,.,.,/,/
CCOc1ccccc1OCCOCCN1CCN(Cc2ccccc2)CC1,.,.,.,.,61,.
Cc1ccc2c(c1)N(C(=O)CCC(=O)NCCCN1CCN(C)CC1)CCO2,/,.,.,.,.,.
COc1ccccc1C(CNC(=O)C(C)Oc1ccc(Br)cc1)N1CCCC1 (configuration not stated),.,/,.,.,.,.
CC(C)N1CCN(Cc2ccc(OCc3ccccc3)cc2)CC1CCO (configuration not stated),77,.,.,.,.,.
N#C/C(=C\c1ccc(/C=C(/C#N)c2nn(CCO)c(N)c2C#N)cc1)c1nn(CCO)c(N)c1C#N,.,.,.,.,.,67
COC(=O)c1c(NC(=O)CN2C(=O)NC3(CCC(C)CC3)C2=O)sc2c1CCC2 (configuration not stated),.,/,.,.,/,/
Cc1cc(=O)oc2cc(OCC(=O)NCCc3ccccc3)ccc12,.,.,.,.,.,.
COc1ccc(CN2C(=O)c3ccccc3C(/C=N\OCc3ccc(F)cc3)C2=O)cc1 (configuration not stated),.,.,.,.,.,.
CCCCNc1ccc2nsnc2c1[N+](=O)[O-],.,.,.,.,.,.
c1ccc(-c2nc(C3CCCCC3)c3sccc3n2)cc1,.,.,.,.,.,84
CCN1CCN(C(=O)c2ccc(CSc3ccc(C)cc3)cc2)CC1,154.9,98.1,.,.,.,.
NS(=O)(=O)c1ccc(CCNC(=O)C(c2ccccc2)c2ccccc2)cc1,.,.,.,.,.,.
O=C(CCC(=O)N1CCN(c2ccccn2)CC1)c1ccc(Cl)s1,.,/,.,.,/,/
CSc1ncccc1C(=O)NCc1nnc2ccccn12,.,/,.,.,/,/
CCc1ccc(CN(C(=O)COc2c(C)cccc2C)C2CCS(=O)(=O)C2)cc1 (configuration not stated),.,.,.,.,.,.
CCOC(=O)C1CCCN(S(=O)(=O)c2ccc(C)cc2)C1 (configuration not stated),.,.,.,.,.,.
CCc1ccccc1Nc1nn2c(=O)c3ccc(C(=O)NCc4ccccn4)cc3nc2s1,83,.,.,.,.,.
SMILES,CSC inhib,Calb FLC,Mdm2-MdmX inh,Beta cell apopt,T cruzi repl,SKKanGAS inh
COC(=O)c1cc(S(=O)(=O)n2nc(C)c(Br)c2C)c(Cl)cc1Cl,.,.,.,.,.,72
C=CCN(C(=O)CCC(=O)Nc1cc(C)on1)C(C(=O)NC1CCCC1)c1ccc(C)cc1 (configuration not stated),.,.,.,.,.,.
CN(C)S(=O)(=O)c1cccc(N=C2NN=C(c3ccccc3)CS2)c1,.,/,/,91,/,/
COc1ccc(CC(C)N2CCN(Cc3ccccc3)CC2)c(OC)c1 (configuration not stated),.,.,.,.,60.7,.
Oc1c(C(Nc2ccccn2)c2cccnc2)cc(Cl)c2cccnc12 (configuration not stated),.,.,.,85,55,95
O=C(CN(c1ccc(Cl)cc1)S(=O)(=O)c1ccc(Cl)c([N+](=O)[O-])c1)NCCc1ccc(F)cc1,81.8,.,.,.,.,.
Cc1ccc(S(=O)(=O)NCCn2cnc([N+](=O)[O-])n2)cc1,.,.,.,.,60,.
COc1ccc(CCNC(=O)c2ccc(CNS(=O)(=O)c3cc(C)ccc3C)cc2)cc1OC,.,.,.,.,.,.
COc1ccc(C(=O)Nc2nnc(C3=COCCO3)o2)cc1,.,.,.,.,.,.
O=C(O)c1cccc2c(-c3ccccc3)c(-c3ccccc3)[nH]c12,.,.,.,.,.,58.5
CC(C)c1c(C(=O)N/N=C/c2cccc(OCc3ccc(F)cc3)c2)nnn1-c1nonc1N,.,.,.,.,.,87
Cc1ccc(N2CC(C(=O)OCC(=O)Nc3ccccc3C)CC2=O)cc1 (configuration not stated),.,/,.,.,/,/
CC1=C(C(=O)Nc2ccccc2)C(c2ccc(C)cc2)N=C(Nc2nc3ccccc3o2)N1 (configuration not stated),.,.,.,.,57,.
Cc1cc(C(=O)CSc2nncs2)c(C)n1Cc1ccco1,.,.,.,.,.,.
COc1ccc(-n2c(SCC(=O)Nc3ccccc3)nc(O)cc2=O)cc1,.,.,.,.,.,50
CN(Cc1ccccc1)C(=O)C1CCCN(Cc2cccc(Cl)c2)C1 (configuration not stated),.,.,.,.,60,.
Cc1c(Cl)cccc1Nc1nc(N)nc(CN2CCc3ccccc3C2)n1,.,.,.,.,.,80.0
O=C(Nc1ccc(S(=O)(=O)N2CCOCC2)cc1)c1cc(-c2ccccc2O)n[nH]1,.,.,.,.,.,.
CCCCNC(=O)COC(=O)c1c2c(nc3ccccc13)CCC2,.,.,.,.,.,.
CC(Cc1ccccc1)N1C(=O)c2cccc([N+](=O)[O-])c2C1=O (configuration not stated),.,.,.,.,.,.
O=S(=O)(Nc1cccc(S(=O)(=O)N2CCCC2)c1)c1ccccc1F,.,/,.,.,/,/
CC(CCc1ccccc1)NC(=O)CCCCCNc1nc(=S)[nH]c2ccccc12 (configuration not stated),.,.,.,.,.,.
NC1(C#Cc2ccc3oc(=O)c(-n4cc(C5(O)CCCCC5)nn4)cc3c2)CCCCC1,/,/,.,.,/,/
CC1CN(C(=O)COC(=O)Cc2c(F)cccc2Cl)CC(C)O1 (configuration not stated),.,/,.,.,/,/
Cc1nc(NS(=O)(=O)c2ccc(Br)cc2)c2c3c(sc2n1)CCC3,.,92,.,.,.,.
COc1ccc(-c2noc(CCC(=O)N3CCN(c4ccc(F)cc4)CC3)n2)cc1,/,/,.,/,/,/
N=c1c(-c2nc3ccccc3[nH]2)cc(C(=O)c2ccco2)nn1-c1ccccc1,.,.,.,.,.,.
CC1(C)N=C(N)N=C(N)N1c1ccc(OCCCOc2ccccc2)c(Cl)c1,85,.,/,103,.,111
C1CCc2c(nc3nnnn3c2NCC2CC2)C1,.,.,.,.,.,.

# Bioassay records: PubChem BioAssay, several laboratories
